Values after ≈ are worked out from the molar mass of the structure shown. Some results are limits rather than exact numbers.

The subject of data set [1] is Trypanosoma cruzi. The data set is described as follows: WHO-TDR: Chagas disease. To be noted: MRC5. Format: functional, organism-based, Homo sapiens. A digest of the protocol:
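A diverse library of 10,000 compounds from Life Chemicals, filtered for drug-likeness and reactive groups, was screened against intracellular amastigotes of Trypanosoma cruzi Tulahuen CL2 beta-galactosidase strain. The parasites were grown in MRC-5SV2 human lung fibroblast host cells, and a reference drug served as positive control under previously published standard procedures. Antiparasitic potency is given as IC50.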

Data set [2] relates to Onchocerca ochengi. The data set can be described thus: WHO-TDR: Onchocerciasis. Details: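 at 12.5 µM on microfilariae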. Format: functional. A digest of the protocol: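 A diverse library of 10,000 compounds from Life Chemicals, filtered for drug-likeness and reactive groups, was screened against whole microfilariae of Onchocerca ochengi or Onchocerca lienalis. These animal pathogens served as stand-ins for the human parasite. Activity is given as percent inhibition and as IC50.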

The test system of data set [3] is Plasmodium falciparum K1. The data set is described as follows: WHO-TDR: Malaria. Format: functional, organism-based, Homo sapiens. Conditions: Erythrocyte. The essentials: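 Following previously published standard procedures, with a reference drug serving as positive control, compounds were tested on the Plasmodium falciparum K1 strain inside human red blood cells. The 10,000-compound diverse set came from Life Chemicals after filtering for drug-likeness and reactive groups. Potency against the parasite appears as IC50.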

Data set [4] has as its system Leishmania infantum. The data set can be described thus: WHO-TDR: Leishmaniasis. It counts as functional, organism-based, Mus musculus. To be noted: Macrophage. The essentials: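 Following previously published standard procedures, a whole-organism screen was run on Leishmania infantum MHOM/MA(BE)/67 amastigotes within murine peritoneal macrophages, with a reference drug as positive control. The 10,000 compounds tested formed a diverse Life Chemicals library filtered for drug-likeness and reactive groups. Potency against the parasite is reported as IC50.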

In data set [5] the test system is Schistosoma mansoni. The data set can be described thus: WHO-TDR: Schistosomiasis. Format: functional. Further details: concentration or dose not given beside the values. The essentials:
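A diverse library of 10,000 compounds from Life Chemicals, filtered for drug-likeness and reactive groups, was screened against whole larval and/or adult Schistosoma mansoni worms of the Puerto Rican strain. Previously published standard procedures were followed, with a reference drug as positive control. Activity is given as percent inhibition and as IC50.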

The subject of data set [6] is Brugia malayi. The data set is described as follows: WHO-TDR: Lymphatic Filariasis. It counts as functional. Further details: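 tested at 10 µM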. The essentials: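 A diverse library of 10,000 compounds from Life Chemicals was screened against Brugia malayi microfilariae in a whole-organism assay. The library had been filtered for drug-likeness and reactive groups. Activity is given as percent inhibition and as IC50.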

Data set [7] can be described thus: WHO-TDR: Cytotoxicity. Format: toxicity, cell-based. Conditions: human, MRC5 cells.
Data set [8] deals with Trypanosoma brucei brucei. The data set can be described thus: WHO-TDR: Human African Trypanosomiasis (HAT). It counts as functional, organism-based. To be noted: Squib-427. The essentials: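 Bloodstream forms of the Trypanosoma brucei Squib 427 strain were tested in a whole-organism screen with a diverse library from Life Chemicals of 10,000 compounds. Before screening, the library was filtered for drug-likeness and for reactive groups. The assay used previously published standard procedures and included reference drugs as positive controls. Potency against the parasite is expressed as IC50.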

With `CC1(C)Cc2cccc(OCCCS(=O)(=O)NCc3cccs3)c2O1`, the concentration for half-maximal inhibition (IC50) in data set [1], in data set [3], in data set [4], in data set [7] and in data set [8] was > 11.4 µg/mL throughout. The “% Inhibition” value in data set [2] was 100%; in data set [5] it was 0%; in data set [6], 20%.

As for `CCOc1ccccc1C(=O)Nc1sc(SCC(N)=O)nc1-c1ccccc1`, the IC50 was 7.06 µg/mL (≈ 17.1 µM) in data set [1]; > 12.4 µg/mL in data set [3]; > 12.4 µg/mL in data set [4]; > 12.4 µg/mL in data set [7]; 3.97 µg/mL (≈ 9.6 µM) in data set [8]. The “% Inhibition” value in data set [2] came out at 100%; in data set [5], 0%; in data set [6] it was 0%.

Consider `O=S(=O)(CCCOc1ccc(F)cc1)NCc1ccccc1Cl`, for which the IC50 was 7.84 µg/mL (≈ 21.9 µM) in data set [1]; > 10.7 µg/mL in data set [3]; > 10.7 µg/mL in data set [4]; > 10.7 µg/mL in data set [7]; > 10.7 µg/mL in data set [8]. Also, the “% Inhibition” value is reported as 100% in data set [2], 0% in data set [5] and 0% in data set [6].

On to `O=C(Cc1csc(NC(=O)c2ccc[nH]c2=O)n1)Nc1ccc(Cl)cc1`, for which the IC50 in data set [1] is > 11.7 µg/mL; in data set [3], > 11.7 µg/mL; in data set [4] it was 0.378 µg/mL (≈ 0.972 µM); in data set [7], > 11.7 µg/mL; in data set [8] it was > 11.7 µg/mL. For the same compound, the entries for the “% Inhibition” value in data set [2], in data set [5] and in data set [6] were 0%, 0% and 20%, respectively.

For the compound `COc1ccc(-c2ccc(=O)n(CCCNC(=O)Cc3ccc(F)cc3)n2)cc1`, the IC50 in data set [1] was > 11.9 µg/mL; in data set [3], > 11.9 µg/mL; in data set [4], > 11.9 µg/mL; in data set [7], 11.3 µg/mL (≈ 28.7 µM); in data set [8] it was > 11.9 µg/mL. For the same compound, the “% Inhibition” value in data set [2] is listed as 100%; in data set [5] it was 0%; in data set [6] it was 0%.

On to `CCOC(=O)c1ccccc1NC(=O)CSc1ncc(CO)n1Cc1ccc(OC)cc1`, for which the IC50 in data set [1], in data set [3], in data set [4], in data set [7] and in data set [8] was > 13.7 µg/mL in each case. The “% Inhibition” value in data set [2] is recorded as 100%; in data set [5] it was 0%; in data set [6] it was 25%.

As to `CCn1ccc(C(=O)Nc2nc(C(C)(C)C)cs2)n1`, the IC50 in data set [1], in data set [3], in data set [4], in data set [7] and in data set [8] was > 8.35 µg/mL each time. For the same compound, the “% Inhibition” value in data set [2] came to 100%; in data set [5], 16.7%; in data set [6], 0%.

With `CC(=O)N1CCc2ccc(NC(=O)c3ccc(C(C)(C)C)cc3)cc21`, the IC50 was 0.3 µg/mL (≈ 0.892 µM) in data set [1]; > 10.1 µg/mL in data set [3]; > 10.1 µg/mL in data set [4]; > 10.1 µg/mL in data set [7]; > 10.1 µg/mL in data set [8]. Further, the “% Inhibition” value is listed as 0% in data set [2], 16.7% in data set [5] and 0% in data set [6].

Take `CS(=O)(=O)c1ccc2nc(N(Cc3cccnc3)C(=O)c3cccc(Oc4ccccc4)c3)sc2c1`: the 50% inhibitory concentration (IC50) in data set [1] was 0.275 µg/mL (≈ 0.533 µM); in data set [3], 4.49 µg/mL (≈ 8.71 µM); in data set [4], > 15.5 µg/mL; in data set [7], > 15.5 µg/mL; in data set [8], > 15.5 µg/mL. The “% Inhibition” value in data set [2], in data set [5] and in data set [6] was 0% each time.

Take `Cc1cccc2sc(N(CCCn3ccnc3)C(=O)c3ccc(Cl)s3)nc12`: the concentration for half-maximal inhibition (IC50) in data set [1] is 1.22 µg/mL (≈ 2.93 µM); in data set [3] it was 0.619 µg/mL (≈ 1.48 µM); in data set [4] it was > 13.6 µg/mL; in data set [7], 5.04 µg/mL (≈ 12.1 µM); in data set [8] it was > 13.6 µg/mL. Also, the entries for the “% Inhibition” value in data set [2], in data set [5] and in data set [6] were 100%, 0% and 0%, respectively.

Take `O=C(Nc1nnc(-c2ccc(Br)s2)o1)c1ccno1`: the IC50 in data set [1] is > 10.2 µg/mL; in data set [3], > 10.2 µg/mL; in data set [4], 0.331 µg/mL (≈ 0.97 µM); in data set [7], > 10.2 µg/mL; in data set [8] it was > 10.2 µg/mL. The “% Inhibition” value was 0% in data set [2], 16.7% in data set [5] and 0% in data set [6].

Turning to `O=C(Nc1nc2c(s1)CCCC2)C1CCN(S(=O)(=O)c2ccc(F)cc2)CC1`, the half-inhibitory concentration (IC50) in data set [1] is 2.79 µg/mL (≈ 6.58 µM); in data set [3], > 12.7 µg/mL; in data set [4] it was > 12.7 µg/mL; in data set [7], > 12.7 µg/mL; in data set [8], 4.07 µg/mL (≈ 9.6 µM). In addition, the “% Inhibition” value in data set [2] was found to be 100%; in data set [5], 0%; in data set [6], 0%.

Regarding `C/C=C/Cn1c(=O)c2c(nc3n(C(C)c4ccccc4)c(C)cn23)n(C)c1=O` (stereo unspecified), the IC50 in data set [1] is 3.82 µg/mL (≈ 10.1 µM); in data set [3] it was 6.29 µg/mL (≈ 16.7 µM); in data set [4], > 11.3 µg/mL; in data set [7], > 11.3 µg/mL; in data set [8] it was 0.099 µg/mL (≈ 0.262 µM). Besides, the “% Inhibition” value in data set [2] worked out at 0%; in data set [5] it was 0%; in data set [6] it was 20%.

On to `Cc1ccc(C)c2sc(N(CCCn3ccnc3)C(=O)c3ccco3)nc12`, for which the half-maximal inhibitory concentration (IC50) was 1.49 µg/mL (≈ 3.92 µM) in data set [1]; 0.45 µg/mL (≈ 1.18 µM) in data set [3]; > 12.5 µg/mL in data set [4]; 3.53 µg/mL (≈ 9.28 µM) in data set [7]; 3.86 µg/mL (≈ 10.2 µM) in data set [8]. In addition, the “% Inhibition” value in data set [2] was 100%; in data set [5], 0%; in data set [6] it was 0%.

On to `Cc1ccc(NC(=O)N2CCN(c3ccc(Nc4cccnc4)nn3)CC2)cc1C`, for which the 50% inhibitory concentration (IC50) in data set [1], in data set [3], in data set [4], in data set [7] and in data set [8] was > 12.1 µg/mL throughout. Further, the “% Inhibition” value in data set [2] is 100%; in data set [5], 0%; in data set [6], 0%.

In the case of `O=c1c2nccnc2n(Cc2cccc(C(F)(F)F)c2)c(=O)n1Cc1ccc(F)cc1`, the concentration for half-maximal inhibition (IC50) was 1.19 µg/mL (≈ 2.76 µM) in data set [1]; 7.26 µg/mL (≈ 16.9 µM) in data set [3]; > 12.9 µg/mL in data set [4]; 10 µg/mL (≈ 23.2 µM) in data set [7]; 4.08 µg/mL (≈ 9.49 µM) in data set [8]. The results for the “% Inhibition” value in data set [2], in data set [5] and in data set [6] were 100%, 25% and 0%, respectively.

On to `O=C(c1ccc(Cl)cc1Cl)N1CCN(c2ccc(Nc3cccnc3)nn2)CC1`, for which the half-inhibitory concentration (IC50) in data set [1] is 3.7 µg/mL (≈ 8.63 µM); in data set [3] it was 7.24 µg/mL (≈ 16.9 µM); in data set [4] it was > 12.9 µg/mL; in data set [7], > 12.9 µg/mL; in data set [8] it was > 12.9 µg/mL. Moreover, the “% Inhibition” value in data set [2] is 100%; in data set [5] it was 0%; in data set [6] it was 0%.

For `COc1ccc(CCC(=O)NCCc2ccc(N3CCCC3)cc2)cc1`, the 50% inhibitory concentration (IC50) is > 10.6 µg/mL in data set [1]; > 10.6 µg/mL in data set [3]; 0.342 µg/mL (≈ 0.97 µM) in data set [4]; > 10.6 µg/mL in data set [7]; > 10.6 µg/mL in data set [8]. In addition, the “% Inhibition” value in data set [2], in data set [5] and in data set [6] was 0% each time.

In the case of `O=C(CCn1cnc2c(cnn2-c2ccccc2)c1=O)Nc1nccs1`, the IC50 in data set [1] is > 11 µg/mL; in data set [3], > 11 µg/mL; in data set [4] it was 3.56 µg/mL (≈ 9.71 µM); in data set [7], > 11 µg/mL; in data set [8], > 11 µg/mL. The “% Inhibition” value in data set [2] was found to be 0%; in data set [5], 100%; in data set [6], 20%.

Take `O=C(CSc1ncc(CO)n1Cc1ccc(Cl)cc1)NCc1ccccc1Cl`: the IC50 in data set [1] is 4.39 µg/mL (≈ 10.1 µM); in data set [3] it was > 13.1 µg/mL; in data set [4], > 13.1 µg/mL; in data set [7], > 13.1 µg/mL; in data set [8], 4.84 µg/mL (≈ 11.1 µM). The “% Inhibition” value in data set [2] is 100%; in data set [5], 0%; in data set [6], 25%.

As for `CCn1nc(C(=O)Nc2nnc(-c3ccc4c(c3)CCCC4)o2)cc1C`, the IC50 in data set [1], in data set [3], in data set [4], in data set [7] and in data set [8] was > 10.5 µg/mL throughout. Further, the results for the “% Inhibition” value in data set [2], in data set [5] and in data set [6] were 100%, 16.7% and 0%, respectively.

As to `O=c1ccc(-c2ccncc2)nn1CCNS(=O)(=O)c1ccc2c(c1)CCCC2`, the half-maximal inhibitory concentration (IC50) in data set [1], in data set [3], in data set [4], in data set [7] and in data set [8] was > 12.3 µg/mL in each case. For the same compound, the “% Inhibition” value came to 100% in data set [2], 0% in data set [5] and 0% in data set [6].

The values above are taken from ChEMBL document CHEMBL2093137, “WHO-TDR NTD Screening”.
